Vif inh = inhibitors of HIV Vif | actives 0.35% (n = 340,000) | inhibition, % at 7.49 µM | HEK293T cells, Vif self-association by quenched fluorescence, imaging, 24 h; in the data active means inhibition above about 50%, passing the limit was not always enough; inconclusive means no clear call, values can overlap the other calls; inactive means below about 31%
DAGLB inhibitor = diacylglycerol lipase beta (human) inhibition. inhibition, % at 5.17 µM. Q8NCG7. actives 0.059% (n = 340,000). HEK293T DAGLB membrane lysate, EnzChek fluorogenic substrate; in the data active means inhibition above about 34%;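 further: 0% = enzyme with vehicle and 100% = wells lacking enzyme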
Target sequence (Q8NCG7 whole entry, looked up): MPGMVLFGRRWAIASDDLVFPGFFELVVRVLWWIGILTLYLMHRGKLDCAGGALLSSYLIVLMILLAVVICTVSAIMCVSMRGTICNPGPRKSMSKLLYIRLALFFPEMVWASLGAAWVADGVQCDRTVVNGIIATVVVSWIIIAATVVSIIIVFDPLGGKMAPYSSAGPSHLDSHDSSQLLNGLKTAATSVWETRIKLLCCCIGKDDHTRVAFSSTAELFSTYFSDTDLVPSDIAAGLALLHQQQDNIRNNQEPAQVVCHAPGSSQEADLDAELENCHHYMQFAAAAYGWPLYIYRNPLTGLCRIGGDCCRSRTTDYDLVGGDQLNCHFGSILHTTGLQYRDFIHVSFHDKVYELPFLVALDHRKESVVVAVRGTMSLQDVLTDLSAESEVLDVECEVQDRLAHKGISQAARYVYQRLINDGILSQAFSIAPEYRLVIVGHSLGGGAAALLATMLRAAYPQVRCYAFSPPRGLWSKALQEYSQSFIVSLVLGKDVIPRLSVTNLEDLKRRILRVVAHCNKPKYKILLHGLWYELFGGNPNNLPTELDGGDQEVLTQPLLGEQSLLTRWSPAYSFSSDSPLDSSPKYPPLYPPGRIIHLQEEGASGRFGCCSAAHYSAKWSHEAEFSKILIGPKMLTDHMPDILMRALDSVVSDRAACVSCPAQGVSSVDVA
core dimer inh = blocks dimerization of HCV core protein | TR-FRET GST/Flag-core106 dimerization, 1536-well | actives 0.33% (n = 300,000) | AID 1899 | inhibition, % at 5 µM;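 active means inhibition above the mean of all tested compounds plus 3 SD, set per screening campaign, cut at about 45% in these data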
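test system = GST/Flag-tagged HCV core106 proteins | probe or stimulus = Eu donor and XL665 acceptor anti-tag antibodies | times = compound-protein-antibody incubation 4 h at 22.5 °C | signal = TR-FRET, excitation 340 nm, emission 617 and 671 nm | measure = percent inhibition of core106 dimerization signal | controls = wells lacking GST-core106 and wells with excess unlabelled core106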
NR2E3 ag-1 = NR2E3 (human) agonism; AID 2300; Q9Y5X4; GST-NR2E3/biotin-RetCOR TR-FRET, 1536-well; actives 0.12% (n = 320,000); inhibition of corepressor binding, % at 4.78 µM;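 active means percent inhibition above the cutoff of mean plus 3 SD of all tested compounds, set per screening campaign, cut at about 20% in these data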;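 further: 0% = DMSO wells and 100% = biotin wells as full block of FRET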
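Format: 1536-well format; test system: GST-NR2E3 and biotin-RetCOR proteins; read-out basis: percent inhibition of TR-FRET ratio; timing: 5 h incubation at 4 °C; detection: time-resolved FRET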
NR2E3 ag-2 = human photoreceptor-specific nuclear receptor agonism | Q9Y5X4 | CHO-S Gal4-NCOR/VP16-NR2E3 two-hybrid, luciferase | inhibition of corepressor binding, % at 3.98 µM | actives 0.35% (n = 360,000);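 active means inhibition above the mean of all tested compounds plus 3 SD, cut at about 70% in these data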;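 further: 0% = DMSO with NR2E3 transfected cells and 100% = cells lacking NR2E3 construct; higher means lower luciferase signal from less NR2E3 corepressor binding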
MT1-MMP act inh = MT1-MMP (human) activation inhibition; P50281; HT1080 RFP-PRO-GFP cells, GFP/RFP ratio fluorescence, overnight; percent of plate control window, DMSO zero; GFP/RFP ratio change, % at 20 µM; actives 0.061% (n = 360,000); AID 651647;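 active means GFP/RFP ratio change of at least 30% with cell ATP level not reduced by more than half and red fluorescence within 50% of control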
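Read-out: GFP/RFP fluorescence ratio; Test system: RFP-PRO-GFP reporter HT1080 cells; Compound dosing: single-point 20 µM compound, 1% DMSO; Times: overnight compound exposure at 37 °C.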
NR2E3 ag confirm = NR2E3 agonism confirmed in two-hybrid assay; inhibition, % at 3.98 µM; shares compounds with NR2E3 ag-2; AID 624378; actives 51% (n = 2,300); CHO-S mammalian two-hybrid NR2E3-NCOR, luciferase luminescence;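 active means average inhibition above a cutoff equal to the mean inhibition of all tested compounds plus one SD, cut at about 70% in these data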;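 further: 0% = DMSO in NR2E3 cells and 100% = DMSO in cells lacking NR2E3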
GAL4-VP16 luc = GAL4-VP16 reporter inhibition in NR2E3 agonist counterscreen; shares compounds with NR2E3 ag-2; actives 29% (n = 2,300); inhibition, % at 3.98 µM; CHO-S GAL4-VP16 luciferase reporter, luminescence;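 active means mean inhibition above a cutoff equal to the average over all tested compounds plus one standard deviation, cut at about 70% in these data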;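 further: luciferase from a UAS reporter driven by GAL4-VP16 transactivation; 0% = DMSO with VP16-transfected cells and 100% = DMSO with cells lacking VP16; higher means less reporter light so more repression of VP16 activity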
An asterisk follows results filed as active; i = inactive; ? = inconclusive; . = no result given. Only some compounds are listed: those with a hit (about 1.1% of all), similar ones and a draw of the others.

SMILES	Vif inh	DAGLB inhibitor	core dimer inh	NR2E3 ag-1	NR2E3 ag-2	MT1-MMP act inh	NR2E3 ag confirm	GAL4-VP16 luc
Cc1nc2ccc(NS(=O)(=O)c3ccccc3F)cc2s1	-25.1	-0.5	.	-1.3	32.2	-7.8	.	.
CCCc1cc(=O)[nH]c(SCC(=O)N2N=C(c3ccc(Cl)cc3)CC2c2ccco2)n1 (stereo unspecified)	1.9	7.6	24.4	1.6	9.5	-5.0	.	.
c1cc2c(cc1-c1cnc3n1CCC3)OCCO2	11.1	-1.2	5.2	1.6	56.1	6.3	66.0	2.6
Cc1cccn2c(Nc3ccccc3)c(-c3ccccn3)nc12	-8.7	-0.2	-0.7	-2.0	81.6*	2.3	3.4	9.2
Cc1noc(C)c1COC(=O)c1cccc(S(=O)(=O)N2CCCCCC2)c1	-20.9	-4.9	3.3	-1.2	62.1	1.2	44.7	58.0
O=C(/C=C/c1ccco1)N1CCN(c2ncccn2)CC1	1.3	-3.3	-3.9	-1.8	-30.2	-4.0	.	.
Cn1c(N)c(C(=O)COC(=O)c2cc(S(=O)(=O)N3CCOCC3)ccc2F)c(=O)n(C)c1=O	3.5	-2.1	.	.	-17.3	8.6	.	.
O=S(=O)(c1cc(F)ccc1F)N1CCN(c2ncnc3ccccc23)CC1	-35.1	-2.8	.	.	87.7*	-2.1	92.0*	74.4*
Cc1c(Br)c([N+](=O)[O-])nn1CC(=O)N1CCN(C23CC4CC(CC(C4)C2)C3)CC1	-2.0	-0.3	-1.7	-3.1	-12.7	2.6	.	.
Cc1sc(NC(=O)CN(C(=O)c2ccccc2F)C2CCCC2)c(C(N)=O)c1C	-20.4	-2.1	4.1	2.1	23.6	0.5	.	.
COc1cccc(/C=N/Nc2nc(Nc3ccccc3)nc(-n3nc(C)cc3C)n2)c1O	.	6.6	40.3	2.7	94.6*	-12.8	2.6	-21.7
Cc1ccccc1Nc1c(-c2cccnc2)nc2ccccn12	-5.4	-0.9	-3.5	3.8	27.4	-1.7	.	.
COc1ccc2nc(NC(=O)c3ccccc3C(=O)O)sc2c1	-14.0	1.3	0.9	0.1	-10.6	-3.3	.	.
C=CCn1c(O)c(N=NC(=S)Nc2ccccc2C)c2cc(S(=O)(=O)N3CCOCC3)ccc21	-7.8	6.0	28.0	1.4	62.9	8.7	23.0	25.9
CC(C)(C)Cc1c(-c2ccccc2)nc2ccc(Cl)cn12	0.0	-13.2	.	.	-25.1	-0.9	.	.
Cn1c2ccccc2c(=O)c2ccc(C#CC3(O)CCCCC3)cc21	1.1	4.4	3.6	-2.9	56.3	5.0	16.9	-80.9
COc1ccc(N(CC(=O)Nc2cc([N+](=O)[O-])ccc2C)S(C)(=O)=O)cc1OC	0.3	-0.1	2.7	2.8	-1.8	3.7	.	.
O=C(NC1CCCCCC1)C1CCC(=O)N(Cc2ccccc2F)C1 (stereo unspecified)	-0.8	-4.9	-11.0	0.8	-45.8	.	.	.
Cc1cc(=O)[nH]c(SCc2ccc(Cl)cc2Cl)n1	-2.6	-0.2	10.4	-1.8	21.0	-1.8	.	.
CSc1ccc(CN(C)C(=O)c2ccc(S(=O)(=O)Nc3ccccc3)cc2)cc1	-19.7	3.0	2.0	-3.4	50.9	2.3	-4.8	12.6
CC(NC(=O)C1CCN(C(=O)c2ccc(F)cc2)CC1)c1ccc(-n2ccnc2)cc1 (stereo unspecified)	-2.7	0.9	.	2.0	-9.7	4.6	.	.
COc1ccc(CC(=O)Nc2ccc(-c3noc(-c4ccc(Cl)cc4)n3)cc2)cc1	?	-1.5	4.6	0.8	-18.2	-4.6	.	.
CC(=O)OC[C@]12CC[C@H]3[C@@](C)(CC[C@H]4C(C)(C)CCC[C@]34C)[C@@H]1CC(C1=CC(=O)OC1O)O2 (stereo partly specified)	-29.2	.	.	.	102.3*	-27.3	100.0*	99.8*
COc1ccccc1N(CC(O)CN1CCOCC1)S(=O)(=O)c1ccccc1 (stereo unspecified)	-1.1	-1.1	-1.0	0.9	5.2	-0.7	.	.
Cc1ccc(C=C2SC(=S)N(CCCC(=O)Nc3cccc(C(=O)O)c3)C2=O)cc1	.	.	.	.	72.8*	0.0	32.1	88.0*
SMILES	Vif inh	DAGLB inhibitor	core dimer inh	NR2E3 ag-1	NR2E3 ag-2	MT1-MMP act inh	NR2E3 ag confirm	GAL4-VP16 luc
COc1ccc(NS(=O)(=O)c2ccc(N3CCOCC3)c(N)c2)cc1	-13.2	-0.3	.	3.7	84.7*	8.8	90.0*	77.9*
CS(=O)(=O)c1ncc(Cl)c(C(=O)Nc2ccc(N3CCOCC3)cc2)n1	10.8	2.6	-6.2	1.7	1.0	5.8	.	.
COc1cccc(NC(=O)/C=C/c2ccco2)c1	-3.1	-0.1	3.6	-1.3	-84.8	-1.7	.	.
Cc1cc(C(=O)NNc2ccccc2F)no1	15.8	-0.2	-4.0	-3.7	49.8	1.0	47.9	0.2
CN(c1ccc(OCC(=O)OCC(=O)Nc2ccccc2F)cc1)S(=O)(=O)c1cccs1	6.2	-2.9	3.2	4.9	-41.5	-0.1	.	.
O=C(NC(=C(Cl)Cl)S(=O)(=O)c1ccc(Cl)cc1)c1ccccc1	2.4	7.7	17.3	-0.6	64.5	7.0	32.5	19.5
O=C(Nc1ccc(Cl)c(Cl)c1)c1cccc(S(=O)(=O)NCc2cccnc2)c1	1.0	-0.8	-10.3	-2.4	55.4	3.6	84.3*	71.5*
O=C1C=CC(O)(c2cc(=O)c3c(O)cc(O)cc3o2)C=C1	i	-7.8	18.2	1.6	47.5	-4.7	-53.9	-39.8
Oc1ccccc1/C=N/NC(=S)NC1CC2CCC1C2 (stereo unspecified)	0.2	4.7	-3.1	3.1	47.8	6.0	-163.9	-101.0
N#C/C(=C\Nc1ccc2cn[nH]c2c1)c1nc(-c2ccccc2)cs1	1.2	0.2	.	.	-28.1	-0.2	.	.
Cc1ccc(S(=O)(=O)Nc2ccc3c(c2)OCCO3)cc1	-14.3	-1.5	5.9	3.1	-4.7	0.1	.	.
O=S(=O)(NCC[C@@H]1CC[C@H](NS(=O)(=O)c2cccc(F)c2)[C@@H](CO)O1)c1cccc(F)c1	.	.	.	.	.	0.8	.	.
COc1ccc(/C=N/Nc2cc(C)nc(-n3nc(C)cc3C)n2)c(OC)c1	-4.3	0.0	11.9	1.6	64.5	-3.5	7.8	5.4
CSc1ccc(S(=O)(=O)Nc2ccc(N3CCOCC3)c(Cl)c2)cc1	-9.2	-4.5	1.6	-2.4	68.8	3.0	45.4	62.5
CCOC(=O)c1cnc(-n2nc(C)cc2C)nc1NC1CCCC1	-23.7	-3.3	3.2	2.4	94.0*	10.3	29.8	-0.2

Compound activity (PubChem BioAssay)
